Results on three compounds are retold here after ChEMBL document CHEMBL4725411, “A Phosphoramidate Strategy Enables Membrane Permeability of a Non-nucleotide Inhibitor of the Prolyl Isomerase Pin1” (ACS Med Chem Lett, 2020).

The source made the active and inactive calls. No cut-off for these calls is given here. A value given as a limit tells only on which side of the number the result lay.

Series [1] in a line: Octanol/water partition coefficient, logP of compound. Type of series: physicochemical.
The target of series [2] is Peptidyl-prolyl cis-trans isomerase NIMA-interacting 1 (Homo sapiens, UniProt Q13526). Briefly: Displacement of FITC-WFYpSPFLE from human Pin1 (45-163) catalytic domain by fluorescence polarization assay.
Series [3] is described as follows: Prodrug conversion in cell free extract. It is filed as ADME. In short, it runs like this:
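Cell-free control run in medium without cells, then ethyl acetate extraction and UPLC-MS for the intermediate and the free phosphate.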

Series [4] can be described thus: Prodrug conversion in human K562 cells assessed as cytosolic enzyme product of 1-R-phosphate after 5 hrs by UPLC-MS analysis. It is filed as ADME, cell-based. Conditions: k562, 5 h. In short, it runs like this:
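K562 cells exposed 5 h in serum-free medium, then washed extensively, centrifuged and extracted with ethyl acetate. Products quantified by UPLC-MS. DMSO solvent control subtracted as background. Average of duplicates with full range.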

The subject of series [5] is PC-3. As to the kind of experiment: Inhibition of colony formation in human PC-3 cells. Type of series: functional, cell-based. In short, it runs like this:
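PC3 cells treated at low density, colony formation scored. Mean of triplicate experiments, error as SD.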

Series [6] in a line: Prodrug conversion in human MDA-MB-231 cells assessed as increase in Pin1 level at 5 uM in presence of 100 uM TrpGc Hint1 inhibitor. It is filed as ADME, cell-based. As to conditions: mda-mb-231, 5 µM. Summed up:
(§1)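 MDA-MB-231 cells treated over a dose series for 72 h (longer than 24 h), with or without the Hint1 inhibitor TrpGc at 100 μM. Pin1 abundance at normal temperature used as the read-out.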

A short description of series [7]: Prodrug conversion in human MDA-MB-231 cells assessed as increase in Pin1 level mesured longer than 24 hrs. Conditions: mda-mb-231, 24 h. Type of series: ADME, cell-based. In short, it runs like this:
as §1

The test system of series [8] is PC-3. Briefly: Antiproliferative activity in human PC-3 cells after 72 hrs by ATP-Glo assay. It is filed as functional, cell-based. In short, it runs like this: (§2)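 PC3 cells grown to higher confluence, compound exposure 72 h. Proliferation read by ATP-Glo luminescence or by MTT.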
Series [9] relates to PC-3. As to the kind of experiment: Antiproliferative activity in human PC-3 cells after 72 hrs by MTT assay. It is filed as functional, cell-based. Summed up: as §2
A short description of series [10]: Prodrug release in human K562 cells assessed as 1R-phosphate binding to Pin1 at 25 uM after 5 hrs by Western blot based cellular thermal shift assay. It is filed as ADME, cell-based. Conditions: k562, 5 h. In short, it runs like this:
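K562 cells exposed to prodrug at 25 μM or 0.25% DMSO for 5 h, then heated across 38–60 °C and lysed. Soluble Pin1 measured by Western blot. Three independent experiments, error as SEM.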

The nature of series [11]: Prodrug release in human MDA-MB-231 cells assessed as 1R-phosphate binding to Pin1 at 25 uM at fixed temperature 48 degC by Western blot based assay. It is filed as ADME, cell-based. Conditions: mda-mb-231, 25 µM. In short, it runs like this: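 MDA-MB-231 cells dosed at 25 μM or with 0.25% DMSO for 5 h, heated at a fixed 48 °C and lysed. Soluble Pin1 measured by Western blot in biological quadruplicates.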

Peptidyl-prolyl cis-trans isomerase NIMA-interacting 1, sequence (Q13526 whole entry, the tested form may be a part): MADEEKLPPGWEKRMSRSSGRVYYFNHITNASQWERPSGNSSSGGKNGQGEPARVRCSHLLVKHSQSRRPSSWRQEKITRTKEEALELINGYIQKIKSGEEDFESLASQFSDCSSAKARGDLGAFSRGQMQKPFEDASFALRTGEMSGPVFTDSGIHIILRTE

As to `CCOC(=O)CNP(=O)(OC[C@@H](Cc1ccccc1)NC(=O)c1cc2ccccc2s1)Oc1ccccc1` (some centres undefined), the logP in [1] came to 0.27. In series [2], this compound had an IC50 greater than 10 µM. Further, the Drug metabolism result is “Metabolite_Notdetected” in series [3]; “Metabolite_Detected” in [4]; “Metabolite_Notdetected” in [6]; “Metabolite_Detected” in [7]; “Metabolite_Detected” in [10]; “Metabolite_Detected” in [11]. The inhibition result in the series with PC-3 [5] is “Active”. Also, the outcome with PC-3 [8] and with PC-3 [9] was inactive.
`O=C(N[C@@H](COP(=O)(O)O)Cc1ccccc1)c1cc2ccccc2s1` registered a logP in series [1] of less than -4.6.
Consider `CCOC(=O)CNP(=O)(OC[C@H](Cc1ccccc1)NC(=O)c1cc2ccccc2s1)Oc1ccccc1` (some centres undefined), for which the IC50 in series [2] was greater than 10 µM. Besides, the inhibition result with PC-3 [5] is “inactive”.
